Test results from ChEMBL document CHEMBL1122761, “Beta 1-selective adrenoceptor antagonists. 3. 4-Azolyl-linked phenoxypropanolamines” (J Med Chem, 1984).

Tests used:
[1] = molecular target: Beta-1 adrenergic receptor (Rattus norvegicus) (UniProt P18090); test: Inhibition of isoprenaline induced tachycardia in anaesthetised rats.; format: functional
Procedure, shortened: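 Pentobarbitone-anesthetized rats (75 mg/kg ip), bilaterally vagotomized, tracheal cannula. Isoprenaline given via right femoral vein; carotid blood pressure and tachograph heart rate recorded. Test compound injected 5 min after isoprenaline, cumulative doses up to 2 mg/kg. ED50 (50% reduction of control isoprenaline response) with 95% confidence limits by linear regression of log dose-response.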

[2] = Acid dissociation constant was determined; format: ADME
[3] = molecular target: Adrenergic receptor beta (Rattus norvegicus) (UniProt P18090+P10608+P26255); test: Beta agonist activity against heart rate in rats; format: functional, tissue-based
Procedure, shortened: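 Rats anesthetized with pentobarbitone sodium (75 mg/kg ip) and reserpinized 20-24 h earlier (5 mg/kg ip). Single iv doses into tail vein, up to 20 animals. Blood pressure and heart rate recorded; ED30 = dose giving 30 beats/min heart-rate rise, with 95% confidence limits from log dose-response linear regression.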

[4] = molecular target: Beta-2 adrenergic receptor (Rattus norvegicus) (UniProt P10608); test: Beta-2 adrenergic receptor antagonism in rats anesthetized with pentobarbitone sodium (75 mg/kg ip)
[5] = molecular target: Beta-2 adrenergic receptor (Rattus norvegicus) (UniProt P10608); test: Inhibition of isoprenaline induced […] response in anaesthetised rats.

Beta-1 adrenergic receptor (Rattus norvegicus), sequence (P18090 whole entry, looked up): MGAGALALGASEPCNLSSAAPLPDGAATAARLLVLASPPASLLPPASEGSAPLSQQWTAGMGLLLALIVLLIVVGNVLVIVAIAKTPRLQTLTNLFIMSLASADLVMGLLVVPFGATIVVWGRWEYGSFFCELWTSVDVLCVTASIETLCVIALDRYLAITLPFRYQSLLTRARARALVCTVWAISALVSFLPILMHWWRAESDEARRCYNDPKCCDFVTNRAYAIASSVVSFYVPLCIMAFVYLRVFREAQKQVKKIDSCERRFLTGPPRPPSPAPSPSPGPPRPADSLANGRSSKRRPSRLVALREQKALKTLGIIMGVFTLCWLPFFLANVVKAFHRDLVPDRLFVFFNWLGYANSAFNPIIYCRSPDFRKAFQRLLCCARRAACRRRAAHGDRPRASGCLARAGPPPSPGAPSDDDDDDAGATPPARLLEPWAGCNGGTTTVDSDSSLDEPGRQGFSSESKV
Beta-2 adrenergic receptor (Rattus norvegicus), sequence (P10608 whole entry, looked up): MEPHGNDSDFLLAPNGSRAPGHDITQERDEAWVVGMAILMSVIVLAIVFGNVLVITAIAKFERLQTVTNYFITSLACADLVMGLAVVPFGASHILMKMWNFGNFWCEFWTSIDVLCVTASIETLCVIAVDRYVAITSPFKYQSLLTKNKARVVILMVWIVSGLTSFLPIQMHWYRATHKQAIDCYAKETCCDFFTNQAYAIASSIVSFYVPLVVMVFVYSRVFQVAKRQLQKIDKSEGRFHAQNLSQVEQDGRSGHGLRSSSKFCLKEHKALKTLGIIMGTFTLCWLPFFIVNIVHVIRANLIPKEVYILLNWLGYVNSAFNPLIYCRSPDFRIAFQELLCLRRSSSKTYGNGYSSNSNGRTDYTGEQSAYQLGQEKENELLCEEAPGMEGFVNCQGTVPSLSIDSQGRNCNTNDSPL

Row | ED50 [1] [mg/kg] | pKa [2] | ED50 [4] [mg/kg] | ED50 [5] [mg/kg] | Structure (SMILES) | ED30 [3] [µg/kg]
1 | 0.62 | 7.2 | > 1 |  | CC(C)NCC(O)COc1ccc(Cn2ccnc2)cc1 (centres undefined) | > 1000
2 | 0.209 | 2 | > 2 |  | CC(C)NCC(O)COc1ccc(CCn2cccn2)cc1 (centres undefined) | > 1000
3 | 0.687 |  | > 2 |  | CC(C)NCC(O)COc1ccc(OCCn2cnc3ccccc32)cc1 (centres undefined) | > 1000
4 | 0.783 |  | > 2 |  | CC(C)NCC(O)COc1ccc(CCCn2cccn2)cc1 (centres undefined) | > 1000
5 | 0.327 |  | > 2 |  | CC(C)NCC(O)COc1ccc(SCn2cccn2)cc1 (centres undefined) | > 1000
6 | 0.014 | < 1 | > 2 |  | CC(C)NCC(O)COc1ccc(OCCn2nccn2)cc1 (centres undefined) | 14
7 | 0.68 |  | > 2 |  | CC(C)NCC(O)COc1ccc(OCCCn2cncn2)cc1 (centres undefined) | > 1000
8 | 0.17 | 3.2 | > 2 |  | CC(C)NCC(O)COc1ccc(OCCn2cncn2)cc1 (centres undefined) | > 1000
9 | 0.186 |  | > 1 |  | CC(C)NCC(O)COc1ccc(CCn2ccnc2)cc1 (centres undefined) | > 1000
10 | 0.05 |  | 0.988 |  | CC(C)NCC(O)COc1ccc(OCCn2nc3ccccc3n2)cc1 (centres undefined) | > 1000
11 | 0.04 | 1.25 |  | > 2 | CC(C)NCC(O)COc1ccc(OCn2ccnn2)cc1 (centres undefined) | 50
12 | 0.004 | < 0.6 |  | 2.43 | CC(C)NCC(O)COc1ccc(OCn2cc(Cl)cn2)cc1 (centres undefined) | 7
13 | 0.028 | 2 |  | > 2 | CC(C)NCC(O)COc1ccc(OCn2cccn2)cc1 (centres undefined) | > 1000
14 | 0.067 |  | 1.04 |  | CC(C)(C)NCC(O)COc1ccc(OCCn2cccn2)cc1 (centres undefined) | 154
15 | 0.16 |  | > 2 |  | CC(C)NCC(O)COc1ccc(OCCn2cc(-c3ccccc3)cn2)cc1 (centres undefined) | > 1000
16 | 0.057 |  | > 2 |  | CC(C)NCC(O)COc1ccc(OCCn2nc3c(n2)CCCC3)cc1 (centres undefined) | > 1000
17 | 1.27 |  | > 2 |  | CC(C)NCC(O)COc1ccc(OCCn2nnc3ccccc32)cc1 (centres undefined) | > 1000
18 | 0.05 | 2 | > 2 |  | CC(C)NCC(O)COc1ccc(OCCn2cccn2)cc1 (centres undefined) | > 1000
19 | 0.97 |  | > 2 |  | CC(C)NCC(O)COc1ccc(OCCn2ccnc2)cc1 (centres undefined) | > 1000
20 | 0.128 |  | > 2 |  | CC(C)NCC(O)COc1ccc(SCCn2cccn2)cc1 (centres undefined) | > 1000
21 | 0.263 |  | > 2 |  | CC(C)NCC(O)COc1ccc(OCCn2ncc3ccccc32)cc1 (centres undefined) | > 1000
22 | 0.233 | 3.2 | > 2 |  | CC(C)NCC(O)COc1ccc(CCn2cncn2)cc1 (centres undefined) | > 1000
23 | 0.598 |  | > 2 |  | CC(C)NCC(O)COc1ccc(Cn2cccn2)cc1 (centres undefined) | > 1000
24 | 0.024 | < 0.6 | 0.523 |  | CC(C)NCC(O)COc1ccc(OCCn2cc(Cl)cn2)cc1 (centres undefined) | 194
25 | 0.011 | < 1 |  | > 2 | CC(C)NCC(O)COc1ccc(OCn2nccn2)cc1 (centres undefined) | 19
26 | 0.334 |  | > 2 |  | CC(C)NCC(O)COc1ccc(OCCCn2cccn2)cc1 (centres undefined) | > 1000
